Laboratory results taken from ChEMBL document CHEMBL1156107, “Synthesis of new alkylaminooxysterols with potent cell differentiating activities: identification of leads for the treatment of cancer and neurodegenerative diseases” (J Med Chem, 2009).
Calls of active or inactive are those of the source. The calls are words filed in the database; no cut-off is given here.

How the values were obtained:
P19 [1] = assay: Induction of mouse P19 cell differentiation into neuron assessed as stimulation of MAP2A expression at 10 nM after 48 hrs by immunocytochemistry; type: functional, cell-based
Summary of the method: (§1)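 P19 cells seeded at 10 000/well and treated with vehicle or 10 nM compound. Cells fixed in 4% paraformaldehyde, permeabilized with 1% BSA/0.05% saponin and blocked in 3% BSA. Stained with anti-MAP2A (1/100) or anti-β3-tubulin (1/200) for 1 h at room temperature, then TRITC secondary, and viewed by fluorescence microscopy.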

SH-SY5Y [2] = assay: Cytotoxicity against human SH-SY5Y cells up to 20 uM after 72 hrs by trypan blue exclusion assay; type: functional, cell-based
Summary of the method: (§2)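 Tumor lines grown at 37 °C in 5% CO₂, in RPMI 1640 or DMEM with FBS. Cells exposed to compound from 10 nM to 20 μM for 72 h. Cytotoxicity counted by trypan blue exclusion: cells scraped, suspended in 0.25% w/v trypan blue in PBS and counted in a Malassez cell under light microscopy. IC50 is the concentration giving 50% cytotoxicity.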

SK-N-SH [3] = assay: Induction of neurite outgrowth in human SK-N-SH cells at 100 nM after 48 hrs by crystal violet staining; type: functional, cell-based
U-87MG ATCC [4] = assay: Induction of neurite outgrowth in human U87 cells at 100 nM after 48 hrs by crystal violet staining; type: functional, cell-based
KG-1 = assay: Cytotoxicity against human KG1 cells up to 20 uM after 72 hrs by trypan blue exclusion assay; type: functional, cell-based; summary of the method: as §2
SK-MEL-28 = assay: Cytotoxicity against human SK-MEL-28 cells up to 20 uM after 72 hrs by trypan blue exclusion assay; type: functional, cell-based; summary of the method: as §2
P19 [5] = assay: Cytotoxicity against mouse P19 cells up to 20 uM after 72 hrs by trypan blue exclusion assay; type: functional, cell-based; summary of the method: as §2
HCT-8 = assay: Cytotoxicity against human HCT8 cells up to 20 uM after 72 hrs by trypan blue exclusion assay; type: functional, cell-based; summary of the method: as §2
Mus musculus = species: Mus musculus; assay: Neuroprotective activity in mouse motoneuron assessed as cell proliferation at 10 nM treated for 3 days measured on day 2 to 6 post-treatment by cell counting method; type: functional; details: in the assay text read “cell survival” for “cell proliferation”
Summary of the method: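 Purified mouse motoneurons; solvent vehicle, 100 ng/mL BDNF or 10 nM test agent added immediately after seeding; cells counted at days 2, 3, 4 and 6; surviving motoneurons expressed as percentage.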

B16-F10 = assay: Cytotoxicity against mouse B16F10 cells up to 20 uM after 72 hrs by trypan blue exclusion assay; type: functional, cell-based; summary of the method: as §2
U-937 [6] = assay: Cytotoxicity against human U937 cells after 3 days by trypan blue exclusion assay; type: functional, cell-based; details: u-937
Summary of the method: (§3)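 U937 and P19 cells treated with compound. Cell death scored by trypan blue exclusion, with cells scraped, suspended in 0.25% w/v trypan blue in PBS and counted in a Malassez cell. IC50 is the concentration giving 50% cytotoxicity.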

U-937 [7] = assay: Cytotoxicity against human U937 cells up to 20 uM after 3 days by trypan blue exclusion assay; type: functional, cell-based; summary of the method: as §3
N2a [8] = assay: Cytotoxicity against mouse Neuro2a cells up to 20 uM after 72 hrs by trypan blue exclusion assay; type: functional, cell-based; summary of the method: as §2
SW-620 = assay: Cytotoxicity against human SW620 cells up to 20 uM after 72 hrs by trypan blue exclusion assay; type: functional, cell-based; summary of the method: as §2
NB-4 = assay: Cytotoxicity against human NB4 cells up to 20 uM after 72 hrs by trypan blue exclusion assay; type: functional, cell-based; summary of the method: as §2
P19 [9] = assay: Induction of dendrite out growth in IL-4/GMCSF-stimulated mouse P19 cells assessed as dendrite length at 100 nM after 48 hrs by light microscopy; type: functional
SK-N-SH [10] = assay: Cytotoxicity against human SK-N-SH cells up to 20 uM after 72 hrs by trypan blue exclusion assay; type: functional, cell-based; summary of the method: as §2
P19 [11] = assay: Induction of mouse P19 cell differentiation into neuron assessed as stimulation of NMDAR1 expression at 10 nM after 48 hrs by Western blotting; type: functional, cell-based
Summary of the method: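 P19 cells treated with 10 nM compound for 48 h and lysed in Tris pH 7.4 RIPA-type buffer. Proteins run on 7.5% SDS-PAGE and blotted to PVDF. Probed overnight at 4 °C with anti-NMDAR1 (1:1000), with GAPDH as loading control, and detected by enhanced chemiluminescence.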

A549 = assay: Cytotoxicity against human A549 cells up to 20 uM after 72 hrs by trypan blue exclusion assay; type: functional, cell-based; summary of the method: as §2
U-87MG ATCC [12] = assay: Cytotoxicity against human U87 cells up to 20 uM after 72 hrs by trypan blue exclusion assay; type: functional, cell-based; summary of the method: as §2
U-937 [13] = assay: Cytotoxicity against human U937 cells up to 20 uM after 72 hrs by trypan blue exclusion assay; type: functional, cell-based; summary of the method: as §2
SH-SY5Y [14] = assay: Induction of neurite outgrowth in human SH-SY5Y cells at 100 nM after 48 hrs by crystal violet staining; type: functional, cell-based
Summary of the method: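 Cells exposed to 100 nM compound for 48 h on poly-D-lysine-coated inserts with a 3 μm pore membrane. Neurites crossing the membrane were methanol-fixed and stained, cell bodies were removed, and the dye was extracted and read at 562 nm.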

N2a [15] = assay: Induction of neurite outgrowth in mouse Neuro2a cells at 100 nM after 48 hrs by crystal violet staining; type: functional, cell-based
P19 [16] = assay: Induction of neuritogenesis in mouse P19 cells assessed as dendrite expansion at 10 nM after 48 hrs by light microscopy; type: functional, cell-based
Summary of the method: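 P19 embryonal carcinoma cells exposed to 10 nM or solvent vehicle for 48 h; dendrite expansion and cell-contact network assessed by light microscopy.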

U-937 [17] = assay: Induction of dendrite out growth in IL-4/GMCSF-stimulated human U937 cells assessed as dendrite length at 100 nM after 48 hrs by light microscopy; type: functional
Summary of the method: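 U937 cells at 1.1 × 10⁶ cells/mL were primed with 10 ng/mL PMA for 48 h in RPMI with 10% heat-inactivated serum. Adherent cells were then given 100 ng/mL IL-4 plus 100 ng/mL GM-CSF or 100 nM compound for 48 h. Dendrite length scored by light microscopy, from none to over 100 μm with a contact network.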

MCF7 = assay: Cytotoxicity against human MCF7 cells up to 20 uM after 72 hrs by trypan blue exclusion assay; type: functional, cell-based; summary of the method: as §2
P19 [18] = assay: Induction of mouse P19 cell differentiation into neuron assessed as stimulation of beta-3 tubulin expression at 10 nM after 48 hrs by immunocytochemistry; type: functional, cell-based; summary of the method: as §1
P19 [19] = assay: Cytotoxicity against mouse P19 cells up to 20 uM after 3 days by trypan blue exclusion assay; type: functional, cell-based; summary of the method: as §3
P19 [20] = assay: Cytotoxicity against mouse P19 cells after 3 days by trypan blue exclusion assay; type: functional, cell-based; details: p19; summary of the method: as §3
P19 [21] = assay: Induction of neurite outgrowth in mouse P19 cells at 100 nM after 48 hrs by crystal violet staining; type: functional, cell-based
TS/A = assay: Cytotoxicity against mouse TSA cells up to 20 uM after 72 hrs by trypan blue exclusion assay; type: functional, cell-based; summary of the method: as §2

CC(C)CCC[C@@H](C)[C@H]1CC[C@H]2C3=C[C@@H](NCCCNCCCCN)[C@@]4(O)C[C@@H](O)CC[C@]4(C)[C@H]3CC[C@]12C [DENDROGENIN B]
Activity (P19 [1]): Active
Activity (SH-SY5Y [2]): inactive
Activity (SK-N-SH [3]): Active
Activity (U-87MG ATCC [4]): Active
Activity (KG-1): inactive
Activity (SK-MEL-28): inactive
Activity (P19 [5]): inactive
Activity (HCT-8): inactive
Activity (Mus musculus): Active
Activity (B16-F10): inactive
IC50 (U-937 [6]): Not Active
Activity (U-937 [7]): inactive
Activity (N2a [8]): inactive
Activity (SW-620): inactive
Activity (NB-4): inactive
Activity (P19 [9]): > 100 um
Activity (SK-N-SH [10]): inactive
Activity (P19 [11]): Active
Activity (A549): inactive
Activity (U-87MG ATCC [12]): inactive
Activity (U-937 [13]): inactive
Activity (SH-SY5Y [14]): Active
Activity (N2a [15]): Active
Activity (P19 [16]): Active
Activity (U-937 [17]): <5 um
Activity (MCF7): inactive
Activity (P19 [18]): Active
Activity (P19 [19]): inactive
IC50 (P19 [20]): Not Active
Activity (P19 [21]): Active
Activity (TS/A): inactive
